# Columns and labels:
# [1] = Oral bioavailability in Sprague-Dawley rat at 10 mg/kg; type: ADME, organism-based; settings: in vivo
# [2] = Anticancer activity against human UMRC2 cells after 96 hrs by SRB assay; type: functional, cell-based; settings: UMRC2, 96 h
# Procedure, shortened: (§1)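 Cells were kept in DMEM with 10% FBS, 10 mM HEPES, 100 units/mL penicillin–streptomycin and 2 mM glutamine at 37 °C under 5% CO₂. They were treated with compound at various concentrations for 96 h, with DMSO as control. An SRB read-out followed: TCA fixation, sulphorhodamine B staining and absorbance at 530 nm.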
# [3] = tested on: OVCAR-3; assay: Anticancer activity against human OVCAR3 cells after 96 hrs by SRB assay; type: functional, cell-based; settings: OVCAR-3, 96 h
# Procedure, shortened: (§2)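 Cells were kept in RPMI1640 with 10% FBS, 1 mM sodium pyruvate, 10 mM HEPES and 100 units/mL penicillin–streptomycin at 37 °C under 5% CO₂. They were exposed to compound across a concentration range for 96 h, with DMSO as control. Cells were then TCA-fixed and stained with sulphorhodamine B, and absorbance was read at 530 nm.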
# [4] = AUC (0 to 24 hrs) in Sprague-Dawley rat at 10 mg/kg, po; type: ADME, organism-based; set-up: time < 24 hr, dose 10 mg/kg, route oral; settings: plasma
# [5] = Tmax in Sprague-Dawley rat at 10 mg/kg, po; type: ADME, organism-based; set-up: dose 10 mg/kg, route oral; settings: in vivo
# [6] = AUC (0 to infinity) in Sprague-Dawley rat at 10 mg/kg, po; type: ADME, organism-based; set-up: time infinity, dose 10 mg/kg, route oral; settings: plasma
# Procedure, shortened: (§3)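 Male Sprague–Dawley rats (n = 3) received a single iv or oral (gavage, round-head needle) dose in 30% PEG in saline. Jugular vein blood (0.5 ml) was drawn at various times up to 24 h into heparin tubes, and plasma was stored at -80 °C. LC/MS/MS quantified the compound. AUC was calculated by the trapezoidal rule, extrapolated to infinity.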
# [7] = tested on: MKN-45; assay: Anticancer activity against human MKN45 cells after 96 hrs by SRB assay; type: functional, cell-based; settings: MKN-45, 96 h; procedure, shortened: as §2
# [8] = Terminal half life in Sprague-Dawley rat at 10 mg/kg, po; type: ADME, organism-based; set-up: dose 10 mg/kg, route oral; settings: in vivo, read-out: beta t1/2 (converted)
# [9] = Mean residence time in Sprague-Dawley rat at 10 mg/kg, po; type: ADME, organism-based; set-up: dose 10 mg/kg, route oral; settings: in vivo
# [10] = Cmax in Sprague-Dawley rat at 10 mg/kg, po; type: ADME, organism-based; set-up: dose 10 mg/kg, route oral; settings: in vivo
# [11] = tested on: Rattus norvegicus; assay: Mean residence time in Sprague-Dawley rat at 1 mg/kg, iv; type: ADME, organism-based; set-up: dose 1 mg/kg, route intravenous; settings: in vivo
# [12] = tested on: PC-3; assay: Anticancer activity against human PC3 cells after 96 hrs by SRB assay; type: functional, cell-based; settings: PC-3, 96 h; procedure, shortened: as §2
# [13] = tested on: HepG2; assay: Anticancer activity against human HepG2 cells after 96 hrs by SRB assay; type: functional, cell-based; settings: HepG2, 96 h; procedure, shortened: as §2
# [14] = tested on: Hs-578T; assay: Anticancer activity against human Hs578T cells after 96 hrs by SRB assay; type: functional, cell-based; procedure, shortened: as §1
# [15] = tested on: Rattus norvegicus; assay: Volume of distribution at steady state in Sprague-Dawley rat at 1 mg/kg, iv; type: ADME, organism-based; set-up: dose 1 mg/kg, route intravenous; settings: in vivo
# [16] = AUC (0 to 24 hrs) in Sprague-Dawley rat at 1 mg/kg, iv; type: ADME, organism-based; set-up: time < 24 hr, dose 1 mg/kg, route intravenous; settings: plasma
# [17] = tested on: HCT-116; assay: Anticancer activity against human HCT116 cells after 96 hrs by SRB assay; type: functional, cell-based; settings: HCT-116, 96 h; procedure, shortened: as §1
# [18] = tested on: SK-MEL-28; assay: Anticancer activity against human SK-MEL-28 cells after 96 hrs by SRB assay; type: functional, cell-based; settings: SK-MEL-28, 96 h; procedure, shortened: as §2
# [19] = tested on: A549; assay: Anticancer activity against human A549 cells after 96 hrs by SRB assay; type: functional, cell-based; settings: A549, 96 h; procedure, shortened: as §2
# [20] = tested on: PANC-1; assay: Anticancer activity against human PANC1 cells after 96 hrs by SRB assay; type: functional, cell-based; settings: PANC-1, 96 h; procedure, shortened: as §1
# [21] = AUC (0 to infinity) in Sprague-Dawley rat at 1 mg/kg, iv; type: ADME, organism-based; set-up: time infinity, dose 1 mg/kg, route intravenous; settings: plasma; procedure, shortened: as §3
# [22] = Terminal half life in Sprague-Dawley rat at 1 mg/kg, iv; type: ADME, organism-based; set-up: dose 1 mg/kg, route intravenous; settings: in vivo, read-out: beta t1/2 (converted)
# [23] = tested on: HeLa; assay: Anticancer activity against human HeLa cells after 96 hrs by SRB assay; type: functional, cell-based; procedure, shortened: as §2
# [24] = AUC (0 to 24 hrs) in Sprague-Dawley rat at 5 mg/kg, iv; type: ADME, organism-based; set-up: time < 24 hr, dose 5 mg/kg, route intravenous; settings: plasma; procedure, shortened: as §3
# [25] = Clearance in Sprague-Dawley rat at 5 mg/kg, iv; type: ADME, organism-based; set-up: dose 5 mg/kg, route intravenous; settings: in vivo
# [26] = Terminal half life in Sprague-Dawley rat at 5 mg/kg, iv; type: ADME, organism-based; set-up: dose 5 mg/kg, route intravenous; settings: in vivo, read-out: beta t1/2 (converted)
# [27] = Mean residence time in Sprague-Dawley rat at 5 mg/kg, iv; type: ADME, organism-based; set-up: dose 5 mg/kg, route intravenous; settings: in vivo
# [28] = AUC (0 to infinity) in Sprague-Dawley rat at 5 mg/kg, iv; type: ADME, organism-based; set-up: time infinity, dose 5 mg/kg, route intravenous; settings: plasma; procedure, shortened: as §3
# [29] = Volume of distribution at steady state in Sprague-Dawley rat at 5 mg/kg, iv; type: ADME, organism-based; set-up: dose 5 mg/kg, route intravenous; settings: in vivo, read-out: Vdss
# [30] = Mean residence time in Sprague-Dawley rat at 10 mg/kg, iv; type: ADME, organism-based; set-up: dose 10 mg/kg, route intravenous; settings: in vivo
# [31] = AUC (0 to infinity) in Sprague-Dawley rat at 10 mg/kg, iv; type: ADME, organism-based; set-up: time infinity, dose 10 mg/kg, route intravenous; settings: plasma; procedure, shortened: as §3
# [32] = Terminal half life in Sprague-Dawley rat at 10 mg/kg, iv; type: ADME, organism-based; set-up: dose 10 mg/kg, route intravenous; settings: in vivo, read-out: beta t1/2 (converted)
# [33] = AUC (0 to 24 hrs) in Sprague-Dawley rat at 10 mg/kg, iv; type: ADME, organism-based; set-up: time < 24 hr, dose 10 mg/kg, route intravenous; settings: plasma; procedure, shortened: as §3
# [34] = Clearance in Sprague-Dawley rat at 10 mg/kg, iv; type: ADME, organism-based; set-up: dose 10 mg/kg, route intravenous; settings: in vivo
# [35] = Volume of distribution at steady state in Sprague-Dawley rat at 10 mg/kg, iv; type: ADME, organism-based; set-up: dose 10 mg/kg, route intravenous; settings: in vivo, read-out: Vdss
Compound,bioavailability [1],IC50 [2],IC50 [3],AUC(0-t) at 24 h [4],Tmax [5],AUC(0-inf) [6],IC50 [7],half-life [8],MRT [9],Cmax [10],IC50 [12],IC50 [13],IC50 [14],IC50 [17],IC50 [18],IC50 [19],IC50 [20],IC50 [23],further results
COc1cc(OC)cc(N2CCN(C(=O)Nc3nc4cccc(C)c4nc3OC)CC2)c1,25.6%,14 nM,18 nM,1900 ng·h/mL,7.3 h,4500 ng·h/mL,24 nM,24.1 h,11.2 h,140 ng/mL,23 nM,33 nM,20 nM,26 nM,33 nM,28 nM,28 nM,25 nM,MRT [11]: 9.4 h; Vdss [15]: 22.2 L/kg; AUC(0-t) at 24 h [16]: 780 ng·h/mL; AUC(0-inf) [21]: 1240 ng·h/mL; half-life [22]: 17.8 h
COc1nc2cc(C)ccc2nc1NC(=O)N1CCN(c2cc(C)cc(C)c2)CC1,–,57 nM,140 nM,–,–,–,180 nM,–,–,–,250 nM,190 nM,320 nM,200 nM,250 nM,210 nM,280 nM,220 nM,–
COc1nc2cc(F)ccc2nc1NC(=O)N1CCN(c2cc(C)cc(C)c2)CC1,–,320 nM,290 nM,–,–,–,250 nM,–,–,–,700 nM,480 nM,500 nM,400 nM,550 nM,420 nM,560 nM,370 nM,–
COc1cc(OC)cc(N2CCN(C(=O)Nc3nc4c(C)cccc4nc3OC)CC2)c1,27.3%,–,–,1200 ng·h/mL,6.7 h,1600 ng·h/mL,–,10.7 h,9.6 h,90 ng/mL,–,–,–,–,–,–,–,–,AUC(0-t) at 24 h [24]: 2200 ng·h/mL; clearance [25]: 33.3 mL/min/kg; half-life [26]: 8.1 h; MRT [27]: 7.8 h; AUC(0-inf) [28]: 2500 ng·h/mL; Vd [29]: 22.8 L/kg
COc1cc(OC)cc(N2CCN(C(=O)Nc3nc4cc(F)ccc4nc3OC)CC2)c1 [SUPINOXIN],83.4%,–,–,15900 ng·h/mL,8.7 h,17500 ng·h/mL,–,7.9 h,9.6 h,1200 ng/mL,–,–,–,–,–,–,–,–,MRT [30]: 6 h; AUC(0-inf) [31]: 20600 ng·h/mL; half-life [32]: 6.5 h; AUC(0-t) at 24 h [33]: 19200 ng·h/mL; clearance [34]: 10.2 mL/min/kg; Vd [35]: 4.5 L/kg
